Assay results taken from ChEMBL document CHEMBL3994675, “Carbamylmethyl Mercaptoacetate Thioether: A Novel Scaffold for the Development of L1 Metallo-β-lactamase Inhibitors” (ACS Med Chem Lett, 2017).

Assays:
[1] = Chemical stability in pH 5 Tris buffer after 4 days by UV-Visible spectral analysis; format: physicochemical; details: pH 5, 96 h
Procedure, shortened: (§1)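 Compounds incubated in aqueous solution at pH 5.0, 7.0 and 9.0 for 4 days; stability followed by UV-vis spectra.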

[2] = Inhibition of L1 (unknown origin) expressed in Escherichia coli BL21(DE3) using cefazolin as substrate by ITC
Procedure, shortened: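 Isothermal titration calorimetry at 25 °C with 5 nM L1, 160 μM cefazolin and inhibitor at 0–100 μM; hydrolysis progress monitored as heat flow. Rates from runs at different substrate concentrations plotted against substrate concentration at 0, 50 and 100 μM inhibitor.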

[3] = Inhibition of L1 (unknown origin) expressed in Escherichia coli DH10B harboring pBC SK(+)-L1 assessed as potentiation of cefazolin-induced antibacterial activity by measuring cefazolin MIC at 1024 ug/ml after 12 hrs macrodilution broth method
Procedure, shortened: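 Cefazolin MICs were read for E. coli DH10B carrying pBC SK(+)-L1 across a series of inhibitor concentrations. Cefazolin alone (no inhibitor) on the same strain served as the reference MIC. E. coli not expressing L1 was tested alongside as the susceptible comparator.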

[4] = Inhibition of L1 (unknown origin) expressed in Escherichia coli BL21(DE3) at 100 uM using cefazolin as substrate preincubated for 3 to 60 mins followed by substrate addition by UV-Visible spectrophotometric method relative to control; details: TDE = time-dependent effect
Procedure, shortened: (§2)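 Purified enzyme preincubated with 100 μM inhibitor in its enzyme-specific buffer, then substrate added: 50 μM cefazolin for IMP-1 and L1, 40 μM imipenem for ImiS. Hydrolysis followed by UV-vis spectrophotometry. Preincubation times of 3–60 min were tested. % inhibition = activity without inhibitor (100%) minus residual activity.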

[5] = Inhibition of IMP1 (unknown origin) expressed in Escherichia coli BL21(DE3) at 100 uM using cefazolin as substrate preincubated for 3 to 60 mins followed by substrate addition by UV-Visible spectrophotometric method; details: TDE = time-dependent effect; procedure, shortened: as §2
[6] = tested on: L929; experiment: Cytotoxicity against mouse L929 cells assessed as reduction in cell viability up to 400 uM after 48 hrs by CCK assay; format: cell-based; details: l929, 48 h
Procedure, shortened: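 L-929 mouse fibroblasts exposed to compound at 12.5, 25, 50, 100, 200 and 400 μM working concentrations; cell viability measured.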

[7] = Inhibition of ImiS (unknown origin) expressed in Escherichia coli BL21(DE3) at 100 uM using imipenem as substrate preincubated for 30 mins followed by substrate addition by UV-Visible spectrophotometric method relative to control; procedure, shortened: as §2
[8] = Inhibition of ImiS (unknown origin) expressed in Escherichia coli BL21(DE3) at 100 uM using imipenem as substrate preincubated for 3 to 60 mins followed by substrate addition by UV-Visible spectrophotometric method relative to control; details: TDE = time-dependent effect; procedure, shortened: as §2
[9] = Chemical stability in pH 7 Tris buffer after 4 days by UV-Visible spectral analysis; format: physicochemical; details: pH 7, 96 h; procedure, shortened: as §1
[10] = tested on: Escherichia coli; experiment: Growth inhibition of Escherichia coli DH10B harboring pBC SK(+)-L1 at 1024 ug/ml after 12 hrs macrodilution broth method; design: species or system K-12 substr. DH10B
Procedure, shortened: (§3)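 Cefazolin MIC determined for E. coli DH10B carrying pBC SK(+)-L1 and for E. coli not expressing L1, with and without compound.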

[11] = Inhibition of IMP1 (unknown origin) expressed in Escherichia coli BL21(DE3) at 100 uM using cefazolin as substrate preincubated for 30 mins followed by substrate addition by UV-Visible spectrophotometric method relative to control; procedure, shortened: as §2
[12] = tested on: Escherichia coli; experiment: Growth inhibition of Escherichia coli DH10B at 1024 ug/ml after 12 hrs macrodilution broth method; design: species or system K-12 substr. DH10B; procedure, shortened: as §3
[13] = Inhibition of L1 (unknown origin) expressed in Escherichia coli BL21(DE3) using cefazolin as substrate preincubated for 30 mins followed by substrate addition by UV-Visible spectrophotometric method
Procedure, shortened: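 L1 IC50 measured in 30 mM Tris, pH 8.5, with cefazolin as substrate and inhibitor at 0.1–20 μM. Run in triplicate; mean ± SD reported.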

[14] = Chemical stability in pH 9 Tris buffer after 4 days by UV-Visible spectral analysis; format: physicochemical; details: pH 9, 96 h; procedure, shortened: as §1
[15] = Inhibition of L1 (unknown origin) expressed in Escherichia coli BL21(DE3) at 100 uM using cefazolin as substrate preincubated for 30 mins followed by substrate addition by UV-Visible spectrophotometric method relative to control; procedure, shortened: as §2

With `Cc1ccc(NC(=O)CSCC(=O)[O-])cc1.[K+]` the Stability [1] was “Stable”, the inhibition [2] was “Dose-dependent effect” and the MIC [3] was 16 µg/mL. The inhibition [4] was “Tde”, the inhibition [5] was “Tde” and the Activity [6] was “Non-Toxic”. The inhibition [7] was 52%, the inhibition [8] was “Tde” and the Stability [9] was “Stable”. For the same compound, the “growth inhibition (GI)” value [10] was “Non-Toxic”, the inhibition [11] was 37% and the “growth inhibition (GI)” value [12] was “Non-Toxic”. For the same compound, the IC50 [13] was 410 nM, the inhibition [13] was “Dose-dependent effect” and the Stability [14] was “Stable”. It also gave an inhibition [15] of 97%.
